Activity calls are given as the source filed them.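 How the source made its calls: active means estrogen-induced reporter signal reduced by at least 20%; inactive means reduction of reporter signal under 20%.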
System: not listed separately
Test: inhibitors of ER-driven luciferase reporter, late-stage follow-up, counter-screen for AHR activator project, BG1Luc4E2 ovarian carcinoma cells, luminescence, set 2 (AID 624398)
Details: BG1Luc4E2 ERE-luciferase, estradiol-induced, luminescence, 24 h; at 10 µM; hits give high values
Summary of the method: (§1)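 Test system: 2xERE luciferase reporter; Probe or stimulus: 1 nM estradiol; Dosing: single 10 µM dose or series up to 100 µM nominal; Schedule: compound and estradiol exposure 24 h at 37 °C; Measured by: luciferase luminescence measured after cell lysis.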

Q: With COc1ccc(-c2cc(-c3ccc(C)cc3O)[nH]n2)cc1 as the compound, how does the inhibition read?
A: The inhibition was 40.9%.

Q: With COc1ccc(Cl)cc1NC(=O)c1ccc(C(=O)Nc2cc(Cl)ccc2OC)nc1 as the compound, how does the inhibition read?
A: Its inhibition is 79.6%.

Q: For O=C(CSc1nc(-c2ccc(F)cc2)cs1)Nc1ccccn1, which inhibition is on record?
A: The inhibition was -26.7% (inactive).

Q: For COc1ccc(NC(=O)c2ccc(C(=O)Nc3ccc(OC)cc3OC)nc2)c(OC)c1, which inhibition is on record?
A: Its inhibition is 19.4% (inactive).

Q: For Cc1cc(Nc2ccc(F)cc2)nc(N)n1, which inhibition is on record?
A: The inhibition was 15.8% (inactive).

Q: For Nc1nc(Cl)cc(Nc2ccccc2F)n1, which inhibition is on record?
A: Its inhibition is 8% (inactive).

Q: Which inhibition does the source give for Cc1csc(SCC(=O)Nc2ccccn2)n1 here?
A: The inhibition was 12.2% (inactive).

Q: For CCOc1ccccc1NC(=O)c1ccc(C(=O)Nc2ccccc2OCC)nc1, which inhibition is on record?
A: Its inhibition is -45.6% (inactive).

Q: Which inhibition does the source give for Cc1cc(Br)cc(C)c1Nc1ccnc(Nc2ccc(C#N)cc2)n1 here?
A: Its inhibition is 92.9%.

Q: Which inhibition does the source give for O=C(CSc1nc2ccccc2s1)Nc1ccccn1 here?
A: The inhibition was 79%.

Q: For O=C(CSc1nc2ccccc2s1)Nc1ccc(Cl)cn1, which inhibition is on record?
A: The inhibition was 38.8%.

Q: With Nc1nc(Cl)cc(Nc2ccc(Oc3ccccc3)cc2)n1 as the compound, how does the inhibition read?
A: Its inhibition is -6.3% (inactive).

Q: Which inhibition does the source give for COc1ccc(O)c(-c2cc(-c3cccs3)[nH]n2)c1 here?
A: The inhibition was 43.1%.

Q: With Cc1ccc(NC(=O)c2ccc(C(=O)Nc3ccc(C)cc3C)nc2)c(C)c1 as the compound, how does the inhibition read?
A: The inhibition was 33.6%.

Q: Which inhibition does the source give for COc1ccc(Nc2cc(Cl)nc(N)n2)cc1 here?
A: The inhibition was -52.4% (inactive).

Q: For Cc1cccc(C)c1NC(=O)c1ccc(C(=O)Nc2c(C)cccc2C)nc1, which inhibition is on record?
A: Its inhibition is -12.6% (inactive).

Q: With Cc1ccc(O)c(-c2cc(-c3ccccc3Cl)[nH]n2)c1 as the compound, how does the inhibition read?
A: Its inhibition is 66.3%.

Q: For COc1ccc(Nc2cc(Cl)nc(N)n2)cc1OC, which inhibition is on record?
A: The inhibition was -18.4% (inactive).

Q: With CCOC(=O)c1c(C)nn(-c2cc(Cl)ccc2Cl)c1C as the compound, how does the inhibition read?
A: Its inhibition is 29%.

Q: For CN(Cc1cc(-c2cccs2)n[nH]1)Cc1coc2ccccc2c1=O, which inhibition is on record?
A: Its inhibition is -31.1% (inactive).

Q: With Cc1ccnc(NC(=O)CSc2nc3ccccc3s2)c1 as the compound, how does the inhibition read?
A: The inhibition was 16.1% (inactive).

Q: Which inhibition does the source give for Cc1cccc(NC(=O)c2cc(-c3ccc(C)cc3O)n[nH]2)c1 here?
A: Its inhibition is -95.6% (inactive).

System: BG1Luc4E2 ERE-luciferase, estradiol-induced, luminescence, 24 h
Test: as above
Details: not given
Summary of the method: as §1

Q: With Cc1ccc(-c2cc(-c3ccc(Cl)cc3)n[nH]2)c(O)c1 as the compound, how does the IC50 read?
A: Its IC50 is 30 µM.

Q: For Cc1ccc(-c2cc(-c3ccc(F)cc3)n[nH]2)c(O)c1, which IC50 is on record?
A: Its IC50 is 20 µM.

From PubChem BioAssay AID624398 (The Scripps Research Institute Molecular Screening Center, 2012)
